From ChEMBL document CHEMBL4002582, “Bioactive Terpenoids from Salvia plebeia: Structures, NO Inhibitory Activities, and Interactions with iNOS” (J Nat Prod, 2016)

How the values were obtained:
[1] = system: BV-2; test: Antiinflammatory activity in mouse BV2 cells assessed as inhibition of LPS-induced nitric oxide production incubated for 24 hrs by Griess assay; format: functional, cell-based; settings: BV-2, 24 h
Outline: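 NO output from murine microglial BV-2 cells was stimulated with lipopolysaccharide. IC50 values were derived from the inhibition of LPS-induced NO generation, and results come from three experiments. 2-Methyl-2-thiopseudourea sulfate (SMT) was the positive control.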

[2] = system: BV-2; test: Cytotoxicity against mouse BV2 cells assessed as effect on cell survival by MTT assay; format: cell-based

SMILES	IC50 [1]	Activity [2]
CC1=CC[C@@H]2[C@@H]3C[C@H]1[C@@]2(C)[C@@H](O)C[C@@H]3C(C)C	92.9 µM	Non-Toxic
CC(=O)O[C@H]1CC(C)(C)C2=C(O)C(=O)c3cc(C(C)C)c(O)c(O)c3[C@@]2(C)C1	26.5 µM	Non-Toxic
CO[C@H]1O[C@H]2CC[C@@]13c1c(cc(C(C)C)c(O)c1O)CC[C@H]3C2(C)C	> 30 µM	Non-Toxic
CC(=O)O[C@H]1CC(C)(C)[C@@H]2C[C@@H]3OC[C@@]2(C1)c1c3cc(C(C)C)c(O)c1O	> 30 µM	Non-Toxic
CC(=O)OC[C@@]1(O)CC[C@@H]2[C@H]([C@H]3[C@H]1CC[C@]3(C)O)C2(C)C	47.6 µM	Non-Toxic
CC(C)C1=CC[C@@]2(C)[C@H](O)CC[C@](C)(O)[C@@H]2C1 [OPLODIOL]	63.5 µM	Non-Toxic

Further compounds by falling IC50 [1], results first:

IC50 [1]	SMILES	Activity [2]
38.9 µM	CC(=O)[C@H]1CC[C@@H]2[C@@H]1[C@H](C(C)C)CC[C@@]2(C)O	Non-Toxic
14.8 µM	CC(C)C1=C[C@@]23CC[C@H]4C(C)(C)C[C@H](O)C[C@]4(CO2)C3=C(O)C1=O	Non-Toxic
10.6 µM	CC(C)c1cc2c(c(O)c1O)C[C@@]1(O)CCCC(C)(C)[C@@H]1CC2	Non-Toxic
5.7 µM	CC(=O)O[C@H]1CC(C)(C)[C@@H]2CC[C@@]34C=C(C(C)C)C(=O)C(O)=C3[C@@]2(CO4)C1	Non-Toxic
2.9 µM	CSC(=N)N	
